Assay results reported in ChEMBL document CHEMBL1157555, “Synthesis and pharmacological evaluation of novel 1,3,8- and 1,3,7,8-substituted xanthines as adenosine receptor antagonists” (Bioorg Med Chem, 2010).
pKi: −log10 of the molar value.

How the values were obtained:
Adenosine receptor A1 = target: T1, Adenosine receptor A1 (Homo sapiens, UniProt P30542); assay: Displacement of [3H]DPCPX from human recombinant adenosine A1 receptor expressed in CHO cells by microplate beta scintillation counter; assay type: cell-based
T1 sequence (P30542 whole entry): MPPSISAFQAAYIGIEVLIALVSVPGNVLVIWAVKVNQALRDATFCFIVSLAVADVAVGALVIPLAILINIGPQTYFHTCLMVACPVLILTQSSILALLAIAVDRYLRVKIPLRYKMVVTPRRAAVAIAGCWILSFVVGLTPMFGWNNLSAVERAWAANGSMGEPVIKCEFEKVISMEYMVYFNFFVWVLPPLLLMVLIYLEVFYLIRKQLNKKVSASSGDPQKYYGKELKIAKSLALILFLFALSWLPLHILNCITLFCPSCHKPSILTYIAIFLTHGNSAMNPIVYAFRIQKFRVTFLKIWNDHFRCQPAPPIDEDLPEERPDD
Procedure, shortened: (§1)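 Membranes from CHO cells expressing human A1 were labelled with 2 nM [3H]DPCPX. Non-specific binding was defined with (R)-PIA. Incubation ran 60 min at 25 °C, then samples were filtered and counted by beta scintillation. IC50 came from non-linear regression, and Ki from Cheng–Prusoff. Weak or poorly soluble compounds were reported as % inhibition of specific binding at a single concentration. Mean of 3 experiments, each in duplicate.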

Adenosine receptor A2b = target: T2, Adenosine receptor A2b (Homo sapiens, UniProt P29275); assay: Displacement of [3H]DPCPX from human recombinant adenosine A2B receptor expressed in HEK293 cells by microplate beta scintillation counter; assay type: cell-based
T2 sequence (P29275 whole entry): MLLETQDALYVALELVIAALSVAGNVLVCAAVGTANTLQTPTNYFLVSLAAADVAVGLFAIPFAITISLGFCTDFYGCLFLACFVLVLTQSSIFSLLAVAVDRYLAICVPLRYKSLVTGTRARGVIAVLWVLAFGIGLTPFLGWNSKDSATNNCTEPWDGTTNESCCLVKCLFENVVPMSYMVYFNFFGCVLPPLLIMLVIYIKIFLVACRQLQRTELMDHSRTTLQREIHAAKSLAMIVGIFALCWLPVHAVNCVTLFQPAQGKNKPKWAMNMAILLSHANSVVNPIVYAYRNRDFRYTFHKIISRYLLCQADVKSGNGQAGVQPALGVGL
Procedure, shortened: (§2)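 Membranes from HEK-293 cells expressing human A2B were labelled with 35 nM [3H]DPCPX. Incubation ran 30 min at 25 °C, followed by filtration and beta scintillation counting. IC50 was fitted by non-linear regression and converted to Ki by Cheng–Prusoff. Weak or poorly soluble compounds were given as % inhibition of specific binding at a single concentration. n = 3, each in duplicate.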

Homo sapiens [1] = organism: Homo sapiens; assay: Selectivity ratio of Ki for human adenosine A1 receptor to Ki for human adenosine A2B receptor
Procedure, shortened: (§3)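 Ratios of Ki values at each human subtype to Ki at human A2B (HEK-293 membranes, [3H]DPCPX). Each Ki was derived by Cheng–Prusoff from IC50 of radioligand competition binding in membranes of transfected cells. Results are the mean of 3 experiments, each in duplicate.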

Adenosine receptor A2a [2] = target: T3, Adenosine receptor A2a (Homo sapiens, UniProt P29274); assay: Displacement of [3H]ZM241385 from human recombinant adenosine A2A receptor expressed in human HeLa cells by microplate beta scintillation counter; assay type: cell-based
T3 sequence (P29274 whole entry): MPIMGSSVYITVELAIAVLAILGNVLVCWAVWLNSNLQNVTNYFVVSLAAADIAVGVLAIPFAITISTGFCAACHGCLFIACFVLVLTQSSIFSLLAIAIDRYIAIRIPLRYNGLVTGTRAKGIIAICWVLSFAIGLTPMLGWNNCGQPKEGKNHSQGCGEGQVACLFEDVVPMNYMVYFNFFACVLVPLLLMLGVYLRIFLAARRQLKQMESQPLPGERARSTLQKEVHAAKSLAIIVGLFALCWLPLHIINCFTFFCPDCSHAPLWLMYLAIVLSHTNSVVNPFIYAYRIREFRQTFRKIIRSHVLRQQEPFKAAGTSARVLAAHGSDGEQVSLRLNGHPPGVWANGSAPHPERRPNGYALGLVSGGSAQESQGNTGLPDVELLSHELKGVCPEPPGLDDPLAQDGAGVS
Procedure, shortened: (§4)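 Competition used HeLa cell membranes expressing human A2A with [3H]ZM241385. Non-specific binding was set with NECA. Incubation was 30 min at 25 °C, then filtration and beta scintillation counting. IC50 from non-linear regression was converted to Ki (Cheng–Prusoff). Weak or poorly soluble compounds were reported as % inhibition of specific binding at a single concentration. Three experiments, each in duplicate.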

[3] = target: T4, Adenosine receptor A3 (Homo sapiens) (UniProt P0DMS8); assay: Displacement of [3H]NECA from human recombinant adenosine A3 receptor expressed in human HeLa cells at 1 uM by microplate beta scintillation counter; assay type: cell-based
T4 sequence (whole entry): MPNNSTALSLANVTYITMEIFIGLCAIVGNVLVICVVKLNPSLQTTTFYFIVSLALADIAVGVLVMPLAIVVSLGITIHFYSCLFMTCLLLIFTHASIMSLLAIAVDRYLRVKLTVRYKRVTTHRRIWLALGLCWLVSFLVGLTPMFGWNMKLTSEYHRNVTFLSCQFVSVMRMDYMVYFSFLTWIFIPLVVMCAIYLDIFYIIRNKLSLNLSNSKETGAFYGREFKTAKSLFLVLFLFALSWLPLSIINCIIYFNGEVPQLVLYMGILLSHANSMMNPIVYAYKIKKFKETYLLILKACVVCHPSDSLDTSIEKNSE
Procedure, shortened: (§5)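 HeLa-A3 cell membranes were labelled with 30 nM [3H]NECA. Non-specific binding was defined with (R)-PIA. After 180 min at 25 °C, samples were filtered and counted by beta scintillation. Ki was calculated by Cheng–Prusoff from IC50 obtained by non-linear regression. Weak or poorly soluble compounds were reported as % inhibition of specific binding at a single concentration. Mean of 3 experiments in duplicate.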

Homo sapiens [4] = organism: Homo sapiens; assay: Selectivity ratio of Ki for human adenosine A2A receptor to Ki for human adenosine A2B receptor; procedure, shortened: as §3
Adenosine receptor A2a [5] = target: T3, Adenosine receptor A2a; assay: Displacement of [3H]ZM241385 from human recombinant adenosine A2A receptor expressed in human HeLa cells at 1 uM by microplate beta scintillation counter; assay type: cell-based; procedure, shortened: as §4
Adenosine receptor A3 = target: T5, Adenosine receptor A3 (Homo sapiens, UniProt P0DMS8); assay: Displacement of [3H]NECA from human recombinant adenosine A3 receptor expressed in human HeLa cells by microplate beta scintillation counter; assay type: cell-based; procedure, shortened: as §5
T5 sequence (P0DMS8 whole entry): T4 sequence (whole entry)

Homo sapiens [6] = organism: Homo sapiens; assay: Selectivity ratio of Ki for human adenosine A3 receptor to Ki for human adenosine A2B receptor; procedure, shortened: as §3
[7] = target: T6, Adenosine receptor A2b (Homo sapiens) (UniProt P29275); assay: Displacement of [3H]DPCPX from human recombinant adenosine A2B receptor expressed in HEK293 cells at 1 uM by microplate beta scintillation counter; assay type: cell-based; procedure, shortened: as §2
T6 sequence (whole entry): T2 sequence (P29275 whole entry)

[8] = target: T7, Adenosine receptor A1 (Homo sapiens) (UniProt P30542); assay: Displacement of [3H]DPCPX from human recombinant adenosine A1 receptor expressed in CHO cells at 1 uM by microplate beta scintillation counter; assay type: cell-based; procedure, shortened: as §1
T7 sequence (whole entry): T1 sequence (P30542 whole entry)

| SMILES | pKi (Adenosine receptor A1) | pKi (Adenosine receptor A2b) | Ratio Ki (Homo sapiens [1]) | pKi (Adenosine receptor A2a [2]) | Activity [3] | Ratio Ki (Homo sapiens [4]) | Activity (Adenosine receptor A2a [5]) | pKi (Adenosine receptor A3) | Ratio Ki (Homo sapiens [6]) | Activity [7] | Activity [8] |
| --- | --- | --- | --- | --- | --- | --- | --- | --- | --- | --- | --- |
| CCn1c(=O)c2c(nc(Cc3c(F)cccc3F)n2C)n(Cc2cccs2)c1=O | 6.92 | 6.87 | 0.9 | 6.75 | 20% | 1.3 | – | – | – | – | – |
| CCn1c(=O)c2c(nc(Cc3cccs3)n2C)n(Cc2cccs2)c1=O | 7.02 | 7.45 | 2.7 | 6.91 | 1% | 3.5 | – | – | – | – | – |
| CCSCCn1c(=O)n(CC)c(=O)c2[nH]c(-c3ccccc3)nc21 | 6.83 | 6.32 | 0.3 | – | – | – | 12% | 6.39 | 0.9 | – | – |
| CCCn1c(=O)c2[nH]c(-c3ccccc3)nc2n(CCSCC)c1=O | 7.03 | 6.72 | 0.5 | 5.84 | – | 7.6 | – | 6.93 | 0.6 | – | – |
| Cn1c(=O)c2[nH]c(-c3cccs3)nc2n(CC2CCCCC2)c1=O | 6.66 | – | – | – | 41% | – | 29% | – | – | 34% | – |
| CCCn1c(=O)c2[nH]c(-c3ccccc3)nc2n(CCS(=O)(=O)CC)c1=O | 7.03 | – | – | – | – | – | 3% | 7.03 | – | 39% | – |
| CCn1c(=O)c2c(nc(Cc3cccs3)n2C)n(Cc2ccccc2)c1=O | 6.41 | 6.43 | 1.1 | 6.12 | 6% | 2.1 | – | – | – | – | – |
| CCCn1c(=O)c2[nH]c(-c3ccccc3)nc2n(CC2CCCO2)c1=O (centres undefined) | 6.65 | – | – | – | – | – | 37% | 6.87 | – | 64% | – |
| CCn1c(=O)c2[nH]c(Cc3ccco3)nc2n(Cc2cccs2)c1=O | 6.39 | – | – | – | 42% | – | 19% | – | – | 30% | – |
| CCn1c(=O)c2c(nc(Cc3ccco3)n2C)n(Cc2ccccc2)c1=O | – | 6.55 | – | 5.76 | 14% | 6.2 | – | – | – | – | 29% |
| CCn1c(=O)c2c(nc(Cc3ccco3)n2C)n(Cc2cccs2)c1=O | 7.00 | 7.57 | 3.7 | 6.66 | 22% | 8.1 | – | – | – | – | – |
| CCCn1c(=O)c2c(nc(-c3ccccc3)n2C)n(CC2CCCO2)c1=O (centres undefined) | – | – | – | – | – | – | 25% | 6.20 | – | 41% | 38% |
| CCn1c(=O)c2[nH]c(Cc3cccs3)nc2n(Cc2cccs2)c1=O | 6.17 | 6.86 | 4.9 | 5.40 | – | 28.9 | – | 6.09 | 5.9 | – | – |
| CCCn1c(=O)c2[nH]c(-c3ccccc3)nc2n(CC[S+]([O-])CC)c1=O (centres undefined) | 6.71 | 6.23 | – | – | – | – | 9% | 6.61 | 0.4 | – | – |
